Reference: ChEMBL document CHEMBL1154052, “Design, synthesis and primary activity evaluation of L-arginine derivatives as amino-peptidase N/CD13 inhibitors” (Bioorg Med Chem, 2009)

Key:
Aminopeptidase N = target: T1, Aminopeptidase N (Sus scrofa, UniProt P15145); assay: Inhibition of aminopeptidase N in pig kidney microsome by spectrophotometry; format: microsomes
T1 sequence (P15145 whole entry): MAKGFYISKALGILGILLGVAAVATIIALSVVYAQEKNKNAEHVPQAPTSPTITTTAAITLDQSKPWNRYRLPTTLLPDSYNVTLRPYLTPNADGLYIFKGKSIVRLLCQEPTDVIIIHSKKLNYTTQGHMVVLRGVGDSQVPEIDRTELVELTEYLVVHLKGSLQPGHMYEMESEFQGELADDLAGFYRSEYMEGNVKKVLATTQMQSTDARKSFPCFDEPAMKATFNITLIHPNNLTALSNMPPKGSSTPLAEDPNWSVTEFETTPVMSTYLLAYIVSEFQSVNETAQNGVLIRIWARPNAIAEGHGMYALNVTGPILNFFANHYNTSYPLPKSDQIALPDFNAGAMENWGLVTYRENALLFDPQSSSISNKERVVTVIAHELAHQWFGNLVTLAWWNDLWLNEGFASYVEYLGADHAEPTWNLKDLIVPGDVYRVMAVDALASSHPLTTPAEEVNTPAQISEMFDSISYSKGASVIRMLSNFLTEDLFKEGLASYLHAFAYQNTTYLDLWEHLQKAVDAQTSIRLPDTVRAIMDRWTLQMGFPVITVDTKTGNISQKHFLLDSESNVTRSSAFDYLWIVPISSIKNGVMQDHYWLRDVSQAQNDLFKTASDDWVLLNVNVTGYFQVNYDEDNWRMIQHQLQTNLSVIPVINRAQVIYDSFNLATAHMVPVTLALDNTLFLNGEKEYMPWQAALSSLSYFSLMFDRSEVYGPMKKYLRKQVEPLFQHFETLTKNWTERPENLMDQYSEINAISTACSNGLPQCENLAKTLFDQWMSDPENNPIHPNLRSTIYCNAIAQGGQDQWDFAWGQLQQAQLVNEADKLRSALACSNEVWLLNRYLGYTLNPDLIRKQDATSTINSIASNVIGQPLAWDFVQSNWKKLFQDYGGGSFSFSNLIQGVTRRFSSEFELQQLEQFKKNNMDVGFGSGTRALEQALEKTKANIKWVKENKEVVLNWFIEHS
Summary of the method: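 Porcine kidney microsomal aminopeptidase (4 μg/mL final) preincubated with inhibitor for 30 min at room temperature in 50 mM PBS, pH 7.2. Inhibitor solutions made in assay buffer and adjusted to pH 7.5. Substrate L-Leu-p-nitroanilide. IC50 determined.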

[1] = Selectivity ratio of IC50 for MMP2 to IC50 for aminopeptidase N in pig kidney microsome
[2] = target: 72 kDa type IV collagenase (Homo sapiens, UniProt P08253); assay: Inhibition of MMP2
Summary of the method: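 MMP-2 (gelatinase A) incubated with substrate and inhibitor in 50 mmol/L sodium borate, pH 8.5, 30 min at 37 °C. 0.03% TNBS then added and incubated a further 20 min. Absorbance read at 450 nm.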

72 kDa type IV collagenase, sequence (P08253 whole entry): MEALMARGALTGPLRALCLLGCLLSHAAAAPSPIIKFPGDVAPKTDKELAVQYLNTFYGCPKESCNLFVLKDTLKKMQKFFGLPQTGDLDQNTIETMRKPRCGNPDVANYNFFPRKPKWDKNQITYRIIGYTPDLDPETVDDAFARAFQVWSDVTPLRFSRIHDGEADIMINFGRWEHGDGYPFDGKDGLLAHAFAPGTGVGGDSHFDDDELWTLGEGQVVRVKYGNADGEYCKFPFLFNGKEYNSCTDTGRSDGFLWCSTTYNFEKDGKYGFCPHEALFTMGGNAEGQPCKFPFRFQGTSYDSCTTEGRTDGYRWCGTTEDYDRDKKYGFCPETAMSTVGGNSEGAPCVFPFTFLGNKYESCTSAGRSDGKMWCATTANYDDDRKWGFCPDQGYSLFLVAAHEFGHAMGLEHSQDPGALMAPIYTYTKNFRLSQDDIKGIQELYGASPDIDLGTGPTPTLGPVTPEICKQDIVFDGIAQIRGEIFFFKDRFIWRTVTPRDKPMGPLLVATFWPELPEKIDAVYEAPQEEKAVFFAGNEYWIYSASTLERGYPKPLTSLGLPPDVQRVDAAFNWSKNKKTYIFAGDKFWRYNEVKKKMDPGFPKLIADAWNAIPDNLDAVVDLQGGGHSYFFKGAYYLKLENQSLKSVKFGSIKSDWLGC

Compound | IC50 (Aminopeptidase N) [µM] | Ratio IC50 [1] | IC50 [2] [µM]
N=C(NCCC[C@H](NC(=O)/C=C/c1ccccc1)C(=O)NO)N[N+](=O)[O-] | 1010 | 0.04 | 36.7
NC(=N[N+](=O)[O-])NCCC[C@H](NC(=O)c1cccs1)C(=O)NO | 85.7 | – | 226
Cc1cccc(C(=O)N[C@@H](CCCNC(=N)N[N+](=O)[O-])C(=O)NO)c1 | 42.8 | 14.6 | 623
NC(=N[N+](=O)[O-])NCCC[C@H](NC(=O)c1ccc(Br)c([N+](=O)[O-])c1)C(=O)NO | 5.1 | – | 236
N=C(NCCC[C@H](NC(=O)c1ccc(Br)cc1)C(=O)NO)N[N+](=O)[O-] | – | 1.1 | –
N=C(NCCC[C@H](NC(=O)c1ccc(Br)c([N+](=O)[O-])c1)C(=O)NO)N[N+](=O)[O-] | – | 46.3 | –
N=C(NCCC[C@H](NC(=O)c1cccc([N+](=O)[O-])c1)C(=O)NO)N[N+](=O)[O-] | 43.4 | 2.3 | 102
N=C(NCCC[C@H](NC(=O)c1ccc([N+](=O)[O-])cc1)C(=O)NO)N[N+](=O)[O-] | 15.9 | 12.8 | 204
N=C(NCCC[C@H](NS(=O)(=O)c1ccccc1)C(=O)NO)N[N+](=O)[O-] | – | 1.7 | –
NC(=N[N+](=O)[O-])NCCC[C@H](NC(=O)c1ccc(Br)cc1)C(=O)NO | 443 | – | 484
N=C(NCCC[C@H](NC(=O)CCc1ccccc1)C(=O)NO)N[N+](=O)[O-] | 332 | 4.9 | 1640
N=C(NCCC[C@H](NC(=O)c1ccc(Cl)cc1Cl)C(=O)NO)N[N+](=O)[O-] | 5.3 | 65.8 | 349
N=C(NCCC[C@H](NC(=O)c1ccccc1I)C(=O)NO)N[N+](=O)[O-] | 21.9 | 8 | 176
NC(=N[N+](=O)[O-])NCCC[C@H](NS(=O)(=O)c1ccccc1)C(=O)NO | 60.2 | – | 100
COc1ccc(C(=O)N[C@@H](CCCNC(N)=N[N+](=O)[O-])C(=O)NO)cc1OC | 26.9 | – | 346
Cc1ccc(S(=O)(=O)N[C@@H](CCCNC(=N)N[N+](=O)[O-])C(=O)NO)cc1 | – | 0.3 | –
N=C(NCCC[C@H](NC(=O)c1ccc2ccccc2c1)C(=O)NO)N[N+](=O)[O-] | – | 5.9 | –
N=C(NCCC[C@H](NC(=O)c1ccccc1)C(=O)NO)N[N+](=O)[O-] | 80.6 | 8.6 | 693

Compound | IC50 (Aminopeptidase N) [µM] | Ratio IC50 [1] | IC50 [2] [µM]
NC(=N[N+](=O)[O-])NCCC[C@H](NC(=O)Cc1ccccc1)C(=O)NO | 1660 | – | 8.7
COc1cc(C(=O)N[C@@H](CCCNC(=N)N[N+](=O)[O-])C(=O)NO)cc(OC)c1OC | – | 0.2 | –
NC(=N[N+](=O)[O-])NCCC[C@H](NC(=O)c1ccc2ccccc2c1)C(=O)NO | 14.6 | – | 85.5
N=C(NCCC[C@H](NC(=O)c1cccs1)C(=O)NO)N[N+](=O)[O-] | – | 2.6 | –
N=C(NCCC[C@H](NC(=O)c1ccc(Cl)c(Cl)c1)C(=O)NO)N[N+](=O)[O-] | 33.5 | 5.8 | 194
COc1cccc(C(=O)N[C@@H](CCCNC(=N)N[N+](=O)[O-])C(=O)NO)c1 | 16.5 | 9.1 | 151
N=C(NCCC[C@H](NC(=O)c1ccccc1Cl)C(=O)NO)N[N+](=O)[O-] | – | 7.3 | –
N=C(NCCC[C@H](NC(=O)c1cccc(Cl)c1)C(=O)NO)N[N+](=O)[O-] | 202 | 0.4 | 89.2
COc1ccc(C(=O)N[C@@H](CCCNC(=N)N[N+](=O)[O-])C(=O)NO)cc1OC | – | 12.8 | –
N=C(NCCC[C@H](NC(=O)c1ccc(Cl)cc1)C(=O)NO)N[N+](=O)[O-] | 215 | 1.1 | 238
NC(=N[N+](=O)[O-])NCCC[C@H](NC(=O)c1ccccc1Cl)C(=O)NO | 20.4 | – | 150
Cc1ccccc1C(=O)N[C@@H](CCCNC(=N)N[N+](=O)[O-])C(=O)NO | 221 | 9.3 | 2070
Cc1ccc(S(=O)(=O)N[C@@H](CCCNC(N)=N[N+](=O)[O-])C(=O)NO)cc1 | 109 | – | 28.9
N=C(NCCC[C@H](NC(=O)Cc1ccccc1)C(=O)NO)N[N+](=O)[O-] | – | 0.05 | –
COc1cc(C(=O)N[C@@H](CCCNC(N)=N[N+](=O)[O-])C(=O)NO)cc(OC)c1OC | 271 | – | 41.1
COc1ccc(C(=O)N[C@@H](CCCNC(N)=N[N+](=O)[O-])C(=O)NO)cc1 | 60.2 | – | 322
COc1ccccc1C(=O)N[C@@H](CCCNC(=N)N[N+](=O)[O-])C(=O)NO | 78.4 | 3.2 | 253
COc1ccc(C(=O)N[C@@H](CCCNC(=N)N[N+](=O)[O-])C(=O)NO)cc1 | – | 5.4 | –
